Experimental data as given in ChEMBL document CHEMBL1795211, “Evaluation of NTF1836 as an inhibitor of the mycothiol biosynthetic enzyme MshC in growing and non-replicating Mycobacterium tuberculosis” (Bioorg Med Chem, 2011).
Values after ≈ are worked out from the molar mass of the structure shown. Active and inactive are the calls of the source. No cut-off for these calls is given here.

Experiments:
[1] = biological target: T1, L-cysteine:1D-myo-inositol 2-amino-2-deoxy-alpha-D-glucopyranoside ligase (Mycobacterium tuberculosis, UniProt P9WJM9); assay: Inhibition of Mycobacterium tuberculosis recombinant MshC assessed as production of Cys-GlcN-Ins from cysteine by HPLC based fluorescence assay
T1 sequence (P9WJM9 whole entry): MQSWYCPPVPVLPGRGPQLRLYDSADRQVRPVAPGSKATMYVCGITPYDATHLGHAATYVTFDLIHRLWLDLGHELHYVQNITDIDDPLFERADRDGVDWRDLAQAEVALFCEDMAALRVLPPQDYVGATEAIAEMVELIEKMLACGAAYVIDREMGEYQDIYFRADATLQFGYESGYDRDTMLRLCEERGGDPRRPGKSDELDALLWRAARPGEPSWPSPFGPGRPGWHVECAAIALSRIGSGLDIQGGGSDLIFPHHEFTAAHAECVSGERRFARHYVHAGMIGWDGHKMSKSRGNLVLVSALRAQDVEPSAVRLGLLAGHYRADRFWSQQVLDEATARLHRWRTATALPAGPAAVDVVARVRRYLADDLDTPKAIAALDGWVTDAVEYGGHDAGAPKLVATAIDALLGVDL

[2] = Antimycobacterial activity against mid-log phase of Mycobacterium tuberculosis Erdman ATCC 35801 after 7 days by 96 well plate assay; format: functional, Mycobacterium tuberculosis str. Erdman; conditions: ATCC 35801, 168 h
[3] = test system: Vero; assay: Cytotoxicity against african green monkey Vero cells assessed as cell viability after 48 hrs by neutral red assay; format: cell-based; conditions: chlorocebus sabaeus
[4] = test system: Mycobacterium tuberculosis; assay: Antimycobacterial activity against mid-log phase of Mycobacterium tuberculosis CDC1551 isolated from patient after 7 days by 96 well plate assay; format: functional; conditions: CDC1551, 168 h
[5] = Antimycobacterial activity against mid-log phase of Mycobacterium tuberculosis Erdman ATCC 35801 assessed as reduction of viability at 20 uM after 7 days by 96 well plate assay; format: functional, Mycobacterium tuberculosis str. Erdman
[6] = biological target: T2, L-cysteine:1D-myo-inositol 2-amino-2-deoxy-alpha-D-glucopyranoside ligase (Mycobacterium tuberculosis) (UniProt P9WJM9); assay: Inhibition of MshC in Mycobacterium tuberculosis Erdman ATCC 35801 assessed as reduction of Cys-GlcN-Ins accumulation at 10 to 80 uM after 7 days by HPLC based fluorescence assay; conditions: Mycobacterium tuberculosis str. Erdman
T2 sequence (whole entry): T1 sequence (P9WJM9 whole entry)

[7] = test system: Mycobacterium tuberculosis str. Erdman; assay: Antimycobacterial activity against mid-log phase of Mycobacterium tuberculosis Erdman ATCC 35801 assessed as growth inhibition by measuring change on optical density at 600 nm at 30 to 50 uM after 7 days; format: functional
Procedure, shortened: (§1)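 Mid-log Erdman in 7H9 + ADS adjusted to OD600 0.08; 8 mL aliquots with 10–75 µM compound (from DMSO stock) in vented flasks, 7 d at 37 °C; duplicates with DMSO-matched control; growth read as 7-day change in OD600.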

[8] = test system: Mycobacterium tuberculosis str. Erdman; assay: Antimycobacterial activity against mid-log phase of Mycobacterium tuberculosis Erdman ATCC 35801 assessed as growth inhibition after 7 days by 96 well plate assay; format: functional
[9] = test system: Mycobacterium tuberculosis str. Erdman; assay: Antimycobacterial activity against mid-log phase of Mycobacterium tuberculosis Erdman ATCC 35801 assessed as growth inhibition by measuring change on optical density at 600 nm after 7 days; format: functional; procedure, shortened: as §1
[10] = Antimycobacterial activity against mid-log phase of Mycobacterium tuberculosis Erdman ATCC 35801 assessed as reduction of viability at 50 to 75 uM after 7 days by 96 well plate assay relative to control; format: functional, Mycobacterium tuberculosis str. Erdman
[11] = Antimycobacterial activity against non-replicating Mycobacterium tuberculosis Erdman ATCC 35801 nutrient starvation model assessed as reduction viability at 90 uM after 15 days by 96 well plate assay; format: functional, Mycobacterium tuberculosis str. Erdman
Procedure, shortened: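 Non-replicating Erdman from nutrient starvation in PBS + 0.05% Tween 80 for 6 weeks; compound dilutions then added and incubation continued 15 d; viable counts by plating serial dilutions on 7H9 agar with OADC; duplicate samples.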

SMILES | IC50 [1] [µM] | also measured
CC1CC(C)CN(CCCNC(=O)c2ccc3c(c2)N(Cc2cccc(Cl)c2)C(=O)c2ccccc2[S+]3[O-])C1 (racemic) | 500 | 
CCN(CC)CCCNC(=O)c1ccc2c(c1)N(Cc1ccc(C)cc1C)C(=O)c1ccccc1[S+]2[O-] (racemic) | > 3000 | 
Cc1ccc(CN2C(=O)c3ccccc3S(=O)(=O)c3ccc(C(=O)NCCCN4CCOCC4)cc32)c(C)c1 | > 3000 | 
CN(CCCNC(=O)c1ccc2c(c1)N(Cc1ccc(F)cc1)C(=O)c1ccccc1[S+]2[O-])C1CCCCC1 (racemic) | > 3000 | 
CN(CCCNC(=O)c1ccc2c(c1)N(Cc1cccc(Cl)c1)C(=O)c1ccccc1S2)C1CCCCC1 | 280 | 
CC1CCCN(CCCNC(=O)c2ccc3c(c2)N(Cc2ccccc2F)C(=O)c2ccccc2S3(=O)=O)C1 (configuration not stated) | 800 | 
O=C(NCCCN1CCOCC1)c1ccc2c(c1)N(Cc1cccc(Cl)c1)C(=O)c1ccccc1S2 | 800 | 
CCC1CCCCN1CCCNC(=O)c1ccc2c(c1)N(Cc1cccc(Cl)c1)C(=O)c1ccccc1[S+]2[O-] (racemic) | 80 | MIC95 [2]: 55 µM (≈ 31 µg/mL); cytotoxic concentration [3]: 100 µM; MIC95 [4]: 32 µM (≈ 18.1 µg/mL)
CN(CCCNC(=O)c1ccc2c(c1)N(Cc1ccc(Cl)cc1)C(=O)c1ccccc1S2(=O)=O)C1CCCCC1 | 330 | 
CC1CCCN(CCCNC(=O)c2ccc3c(c2)N(Cc2cccc(Cl)c2)C(=O)c2ccccc2[S+]3[O-])C1 (racemic) |  | MIC95 [2]: 55 µM (≈ 30.3 µg/mL); cytotoxic concentration [3]: 100 µM
CC1CC(C)CN(CCCNC(=O)c2ccc3c(c2)N(Cc2ccccc2F)C(=O)c2ccccc2[S+]3[O-])C1 (racemic) | > 3000 | 
CN(C)CCCNC(=O)c1ccc2c(c1)N(Cc1ccc(Cl)cc1)C(=O)c1ccccc1[S+]2[O-] (racemic) | 340 | 
O=C(NCCCSC1CCCCC1)c1ccc2c(c1)N(Cc1cccc(Cl)c1)C(=O)c1ccccc1[S+]2[O-] (racemic) | ≥ 1000 | 
O=C(NCCCN1CCOCC1)c1ccc2c(c1)N(Cc1cccc(Cl)c1)C(=O)c1ccccc1S2(=O)=O | 3000 | 
CN(CCCNC(=O)c1ccc2c(c1)N(Cc1cccc(Cl)c1)C(=O)c1ccccc1[S+]2[O-])C1CCCCC1 (racemic) | 85 | MIC95 [2]: 28 µM (≈ 15.8 µg/mL); Activity [5]: 50%; cytotoxic concentration [3]: 50 µM; inhibition [6]: Active; growth inhibition (GI) [7]: 50%; growth inhibition (GI) [8]: Dose-dependent effect; growth inhibition (GI) [9]: Dose-dependent effect; Activity [10]: 97%; Activity [11]: 99%
CCCCN(C)CCCNC(=O)c1ccc2c(c1)N(Cc1cccc(Cl)c1)C(=O)c1ccccc1[S+]2[O-] (racemic) | 110 | 
CCN1C(=O)c2ccccc2[S+]([O-])c2ccc(C(=O)NCCCN3CCCCCC3)cc21 (racemic) | ≥ 3000 | 
O=C(NCCN1CCCCCC1)c1ccc2c(c1)N(Cc1cccc(Cl)c1)C(=O)c1ccccc1[S+]2[O-] (racemic) | 100 | MIC95 [2]: 28 µM (≈ 15 µg/mL); cytotoxic concentration [3]: 100 µM
CCCN(CCC)CCCNC(=O)c1ccc2c(c1)N(Cc1cccc(Cl)c1)C(=O)c1ccccc1[S+]2[O-] (racemic) | 100 | 
O=C(NCCCN1CCCC1)c1ccc2c(c1)N(Cc1cccc(Cl)c1)C(=O)c1ccccc1[S+]2[O-] (racemic) | 100 | MIC95 [2]: 55 µM (≈ 28.7 µg/mL); cytotoxic concentration [3]: 50 µM
CO[C@H]1/C=C/O[C@@]2(C)Oc3c(C)c(O)c4c(O)c(c(/C=N/N5CCN(C)CC5)c(O)c4c3C2=O)NC(=O)/C(C)=C\C=C\[C@H](C)[C@H](O)[C@@H](C)[C@@H](O)[C@@H](C)[C@H](OC(C)=O)[C@@H]1C [RIFAMPIN] |  | MIC95 [2]: 0.24 µM (≈ 0.198 µg/mL)
Cc1ccc(CN2C(=O)c3ccccc3S(=O)(=O)c3ccc(C(=O)NCCCN4CCCC4)cc32)c(C)c1 | 1400 | 
CN(CCCNC(=O)c1ccc2c(c1)N(Cc1ccccc1)C(=O)c1ccccc1S2(=O)=O)C1CCCCC1 | 500 | 
CN(CCCNC(=O)c1ccc2c(c1)N(Cc1ccccc1)C(=O)c1ccccc1[S+]2[O-])C1CCCCC1 (racemic) | 300 | 
O=C(NCCCN1CCOCC1)c1ccc2c(c1)N(Cc1cccc(Cl)c1)C(=O)c1ccccc1[S+]2[O-] (racemic) | 500 | 
O=C(NCCCN1CCCC1)c1ccc2c(c1)N(Cc1cccc(Cl)c1)C(=O)c1ccccc1S2 | 130 | MIC95 [2]: 55 µM (≈ 27.8 µg/mL); cytotoxic concentration [3]: 50 µM
O=C(NCC1CCCN1)c1ccc2c(c1)N(Cc1cccc(Cl)c1)C(=O)c1ccccc1S2(=O)=O (configuration not stated) | 2500 | 
Cc1ccc(CN2C(=O)c3ccccc3[S+]([O-])c3ccc(C(=O)NCCCN(C)C4CCCCC4)cc32)c(C)c1 (racemic) | 2000 | 
